According to ChEMBL document CHEMBL1795235, “Quercetin diacylglycoside analogues showing dual inhibition of DNA gyrase and topoisomerase IV as novel antibacterial agents” (J Med Chem, 2011):
Values after ≈ are worked out from the molar mass of the structure shown.

How the values were obtained:
[1] = test system: Staphylococcus aureus; experiment: Antibacterial activity against methicillin-resistant Staphylococcus aureus OM481 after 24 hrs by microdilution method; type: functional; details: OM481, 24 h
Outline: (§1)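 Broth microdilution in Mueller-Hinton broth with 0.85% NaCl, inoculum about 10^5 CFU per 100 μL. Compounds were diluted in water from 25.6 mg/mL stocks to final 2-fold series of 0.062–128 μg/mL. Plates were incubated 24 h at 35 °C. MIC was the lowest concentration at which all triplicate wells were clear, from three independent determinations.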

[2] = test system: Staphylococcus aureus; experiment: Antibacterial activity against methicillin-resistant Staphylococcus aureus N315 after 24 hrs by microdilution method; type: functional; details: N315, 24 h; outline: as §1
[3] = test system: Enterococcus; experiment: Antibacterial activity against vancomycin resistant Enterococcus NCTC 12201 after 24 hrs by microdilution method; type: functional; details: NCTC 12201, 24 h; outline: as §1
[4] = Inhibition of Staphylococcus aureus DNA Topoisomerase 4-mediated decatenation of kDNA after 30 mins by densitometry
Outline: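 Purchased S. aureus topoIV, one unit with 200 ng kDNA, 37 °C, 30 min. Products resolved on 1.0% agarose in TAE. IC50 of decatenation from densitometry by interpolation equation, at least three determinations.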

[5] = test system: Staphylococcus aureus; experiment: Antibacterial activity against methicillin-susceptible Staphylococcus aureus 209P after 24 hrs by microdilution method; type: functional; outline: as §1
[6] = Inhibition of Escherichia coli DNA topoisomerase 4 subunit ParC/DNA topoisomerase 4 subunit ParE-mediated decatenation of kDNA by densitometry
Outline: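 Purchased E. coli topoIV kit enzyme, one unit with 200 ng kDNA, 37 °C, 30 min. Buffer: 50 mM HEPES-KOH pH 7.6, 5 mM magnesium acetate, 100 mM potassium glutamate, 10 mM DTT, 1 mM ATP, 40% glycerol. Gel on 1.0% agarose in TAE. IC50 of decatenation from densitometry by interpolation equation, at least three determinations.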

[7] = test system: Staphylococcus aureus; experiment: Antibacterial activity against methicillin-resistant Staphylococcus aureus OM584 after 24 hrs by microdilution method; type: functional; details: OM584, 24 h; outline: as §1
[8] = test system: Staphylococcus aureus; experiment: Antibacterial activity against vancomycin-intermediate Staphylococcus aureus Mu50 after 24 hrs by microdilution method; type: functional; details: Mu50, 24 h; outline: as §1
[9] = test system: Enterococcus; experiment: Antibacterial activity against vancomycin resistant Enterococcus FN-1 after 24 hrs by microdilution method; type: functional; details: FN-1, 24 h; outline: as §1
[10] = test system: Streptococcus pneumoniae; experiment: Antibacterial activity against Streptococcus pneumoniae R6 after 24 hrs by microdilution method; type: functional; details: R6, 24 h
Outline: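 Broth microdilution in Mueller-Hinton broth with 0.85% NaCl, inoculum about 10^5 CFU per 100 μL. Compounds diluted from 25.6 mg/mL stocks in water to 2-fold series, final 0.062–128 μg/mL. […] Three independent determinations.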

[11] = test system: Staphylococcus aureus; experiment: Antibacterial activity against methicillin-resistant Staphylococcus aureus COL after 24 hrs by microdilution method; type: functional; outline: as §1

## CCOc1ccc(CCC(=O)O[C@H]2[C@H](Oc3c(-c4ccc(O)c(O)c4)oc4cc(O)cc(O)c4c3=O)O[C@H](CO)[C@@H](O)[C@@H]2OC(=O)CCc2ccc(OCC)cc2)cc1
[1]
  MIC: 2 µg/mL (≈ 2.45 µM)
[2]
  MIC: 1 µg/mL (≈ 1.22 µM)
[3]
  MIC: 4 µg/mL (≈ 4.9 µM)
[4]
  IC50: 3.02 µM
[5]
  MIC: 1 µg/mL (≈ 1.22 µM)
[6]
  IC50: > 12 µM
[7]
  MIC: 2 µg/mL (≈ 2.45 µM)
[8]
  MIC: 1 µg/mL (≈ 1.22 µM)
[9]
  MIC: 2 µg/mL (≈ 2.45 µM)
[10]
  MIC: 1 µg/mL (≈ 1.22 µM)
[11]
  MIC: 4 µg/mL (≈ 4.9 µM)

## CCCc1ccc(C(=O)O[C@H]2[C@H](Oc3c(-c4ccc(O)c(O)c4)oc4cc(O)cc(O)c4c3=O)O[C@H](CO)[C@@H](O)[C@@H]2OC(=O)c2ccc(CCC)cc2)cc1
[1]
  MIC: 2 µg/mL (≈ 2.64 µM)
[2]
  MIC: 1 µg/mL (≈ 1.32 µM)
[3]
  MIC: 4 µg/mL (≈ 5.29 µM)
[4]
  IC50: 1.83 µM
[5]
  MIC: 1 µg/mL (≈ 1.32 µM)
[6]
  IC50: 11.8 µM
[7]
  MIC: 2 µg/mL (≈ 2.64 µM)
[8]
  MIC: 1 µg/mL (≈ 1.32 µM)
[9]
  MIC: 2 µg/mL (≈ 2.64 µM)
[10]
  MIC: 1 µg/mL (≈ 1.32 µM)
[11]
  MIC: 4 µg/mL (≈ 5.29 µM)

## CCOc1ccc(C(=O)O[C@H]2[C@H](Oc3c(-c4ccc(O)c(O)c4)oc4cc(O)cc(O)c4c3=O)O[C@H](CO)[C@@H](O)[C@@H]2OC(=O)c2ccc(OCC)cc2)cc1
[1]
  MIC: 2 µg/mL (≈ 2.63 µM)
[2]
  MIC: 1 µg/mL (≈ 1.31 µM)
[3]
  MIC: 4 µg/mL (≈ 5.26 µM)
[4]
  IC50: 1.98 µM
[5]
  MIC: 1 µg/mL (≈ 1.31 µM)
[6]
  IC50: 11 µM
[7]
  MIC: 2 µg/mL (≈ 2.63 µM)
[8]
  MIC: 1 µg/mL (≈ 1.31 µM)
[9]
  MIC: 2 µg/mL (≈ 2.63 µM)
[10]
  MIC: 1 µg/mL (≈ 1.31 µM)
[11]
  MIC: 4 µg/mL (≈ 5.26 µM)

## O=C(CCc1ccc(O)cc1)O[C@H]1[C@H](Oc2c(-c3ccc(O)c(O)c3)oc3cc(O)cc(O)c3c2=O)O[C@H](CO)[C@@H](O)[C@@H]1OC(=O)CCc1ccc(O)cc1
[1]
  MIC: 2 µg/mL (≈ 2.63 µM)
[2]
  MIC: 1 µg/mL (≈ 1.31 µM)
[3]
  MIC: 4 µg/mL (≈ 5.26 µM)
[4]
  IC50: 1.98 µM
[5]
  MIC: 1 µg/mL (≈ 1.31 µM)
[6]
  IC50: 11.8 µM
[7]
  MIC: 2 µg/mL (≈ 2.63 µM)
[8]
  MIC: 1 µg/mL (≈ 1.31 µM)
[9]
  MIC: 2 µg/mL (≈ 2.63 µM)
[10]
  MIC: 1 µg/mL (≈ 1.31 µM)
[11]
  MIC: 4 µg/mL (≈ 5.26 µM)

## CN[C@H](CC(C)C)C(=O)N[C@H]1C(=O)N[C@@H](CC(N)=O)C(=O)N[C@H]2C(=O)N[C@H]3C(=O)N[C@H](C(=O)N[C@H](C(=O)O)c4cc(O)cc(O)c4-c4cc3ccc4O)[C@H](O)c3ccc(c(Cl)c3)Oc3cc2cc(c3O[C@@H]2O[C@H](CO)[C@@H](O)[C@H](O)[C@H]2O[C@H]2C[C@](C)(N)[C@H](O)[C@H](C)O2)Oc2ccc(cc2Cl)[C@H]1O [VANCOMYCIN]
[1]
  MIC: 0.25 µg/mL (≈ 0.173 µM)
[2]
  MIC: 0.25 µg/mL (≈ 0.173 µM)
[3]
  MIC: > 128 µg/mL
[5]
  MIC: 0.25 µg/mL (≈ 0.173 µM)
[7]
  MIC: 0.25 µg/mL (≈ 0.173 µM)
[8]
  MIC: 8 µg/mL (≈ 5.52 µM)
[9]
  MIC: > 128 µg/mL
[10]
  MIC: 0.25 µg/mL (≈ 0.173 µM)
[11]
  MIC: 0.25 µg/mL (≈ 0.173 µM)

## Cc1ccc(CCC(=O)O[C@H]2[C@H](Oc3c(-c4ccc(O)c(O)c4)oc4cc(O)cc(O)c4c3=O)O[C@H](CO)[C@@H](O)[C@@H]2OC(=O)CCc2ccc(C)cc2)cc1
[1]
  MIC: 2 µg/mL (≈ 2.64 µM)
[2]
  MIC: 1 µg/mL (≈ 1.32 µM)
[3]
  MIC: 4 µg/mL (≈ 5.29 µM)
[4]
  IC50: 2.02 µM
[5]
  MIC: 1 µg/mL (≈ 1.32 µM)
[6]
  IC50: 11.6 µM
[7]
  MIC: 2 µg/mL (≈ 2.64 µM)
[8]
  MIC: 1 µg/mL (≈ 1.32 µM)
[9]
  MIC: 2 µg/mL (≈ 2.64 µM)
[10]
  MIC: 1 µg/mL (≈ 1.32 µM)
[11]
  MIC: 4 µg/mL (≈ 5.29 µM)

## O=C(O[C@H]1[C@H](Oc2c(-c3ccc(O)c(O)c3)oc3cc(O)cc(O)c3c2=O)O[C@H](CO)[C@@H](O)[C@@H]1OC(=O)c1ccc(F)cc1)c1ccc(F)cc1
[1]
  MIC: 2 µg/mL (≈ 2.82 µM)
[2]
  MIC: 1 µg/mL (≈ 1.41 µM)
[3]
  MIC: 4 µg/mL (≈ 5.65 µM)
[4]
  IC50: 1.21 µM
[5]
  MIC: 1 µg/mL (≈ 1.41 µM)
[6]
  IC50: 10.8 µM
[7]
  MIC: 2 µg/mL (≈ 2.82 µM)
[8]
  MIC: 1 µg/mL (≈ 1.41 µM)
[9]
  MIC: 2 µg/mL (≈ 2.82 µM)
[10]
  MIC: 1 µg/mL (≈ 1.41 µM)
[11]
  MIC: 4 µg/mL (≈ 5.65 µM)

## O=C(Cc1ccc(F)cc1)O[C@H]1[C@H](Oc2c(-c3ccc(O)c(O)c3)oc3cc(O)cc(O)c3c2=O)O[C@H](CO)[C@@H](O)[C@@H]1OC(=O)Cc1ccc(F)cc1
[1]
  MIC: 2 µg/mL (≈ 2.72 µM)
[2]
  MIC: 1 µg/mL (≈ 1.36 µM)
[3]
  MIC: 4 µg/mL (≈ 5.43 µM)
[4]
  IC50: 1.45 µM
[5]
  MIC: 1 µg/mL (≈ 1.36 µM)
[6]
  IC50: 10.1 µM
[7]
  MIC: 2 µg/mL (≈ 2.72 µM)
[8]
  MIC: 1 µg/mL (≈ 1.36 µM)
[9]
  MIC: 2 µg/mL (≈ 2.72 µM)
[10]
  MIC: 1 µg/mL (≈ 1.36 µM)
[11]
  MIC: 4 µg/mL (≈ 5.43 µM)
